Assay results gathered from unrelated publications.
PIK3CA E542K: Phosphatidylinositol 4,5-bisphosphate 3-kinase catalytic subunit alpha isoform (PIK3CA, Homo sapiens, UniProt P42336, E542K)
PIK3CA: Phosphatidylinositol 4,5-bisphosphate 3-kinase catalytic subunit alpha isoform (PIK3CA, Homo sapiens, UniProt P42336)
PIK3CA H1047Y: Phosphatidylinositol 4,5-bisphosphate 3-kinase catalytic subunit alpha isoform (PIK3CA, Homo sapiens, UniProt P42336, H1047Y)

Compound	target	observed	mode	method	tested at	quantity	result
C1=C/COCc2cc(ccc2OCCN2CCCC2)Nc2nccc(n2)-c2cccc(c2)COC/1	Phosphatidylinositol 4,5-bisphosphate 3-kinase catalytic subunit alpha isoform (PIK3CA, Homo sapiens, UniProt P42336, I800L)	binding	–	–	0.1 µM	remaining binding	60%
CO[C@@H]1[C@H](N(C)C(=O)c2ccccc2)C[C@H]2O[C@]1(C)n1c3ccccc3c3c4c(c5c6ccccc6n2c5c31)C(=O)NC4	Phosphatidylinositol 4,5-bisphosphate 3-kinase catalytic subunit alpha isoform (PIK3CA, Homo sapiens, UniProt P42336, M1043I)	enzyme activity	inhibitor	–	1 µM	inhibition	1%
CCCCC(=O)Nc1ccc(-c2ccc3ncn(CCC)c(=O)c3c2)cn1	PIK3CA E542K	binding	–	competition with immobilised ligand	0.5 µM	remaining binding	96%
Cc1cc(O)c(-c2ccc([C@@H](C)CN(C)C)cc2)c2c1[nH]c(=O)c1sccc12	PIK3CA	enzyme activity	inhibitor	–	0.1 µM	inhibition	-4.62%
C#Cc1cnc(Nc2ccnc(CO)c2)nc1Nc1ccccc1S(C)(=O)=NC#N (stereo not drawn)	PIK3CA	cell-free assay	–	–	1 µM	remaining signal	100%
CC#CC(=O)N1CCC[C@H]1c1nc(-c2ccc(C(=O)Nc3ccccn3)cc2)c2c(N)nccn12	Phosphatidylinositol 4,5-bisphosphate 3-kinase catalytic subunit alpha isoform (PIK3CA, Homo sapiens, UniProt P42336, Q546K)	enzyme activity	inhibitor	–	1 µM	inhibition	38%
C[C@H]1CC[C@H](n2c3cnccc3c3cnc(Nc4ccc5c(n4)CCN(C(=O)CO)C5)nc32)CC1	PIK3CA E542K	cell-free assay	–	–	1 µM	remaining signal	100%
C=CC(=O)N1CCC[C@@H](n2nc(-c3ccc(Oc4ccccc4)cc3)c3c(N)ncnc32)C1	Phosphatidylinositol 4,5-bisphosphate 3-kinase catalytic subunit alpha isoform (PIK3CA, Homo sapiens, UniProt P42336, C420R)	enzyme activity	inhibitor	–	1 µM	inhibition	28%
COc1ccc2[nH]c3c4[nH]c5ccc(OC)cc5c4c4c(c3c2c1)C(=O)NC4=O	PIK3CA	binding	–	–	1 µM	remaining binding	91%
N#Cc1ccc(NC(=O)Nc2ccccc2)cc1	PIK3CA	cell-free assay	–	competition with immobilised ligand	25 µM	remaining binding	92%
C=CC(=O)N1CCC([C@@H]2CCNc3c(C(N)=O)c(-c4ccc(Oc5ccccc5)cc4)nn32)CC1	PIK3CA H1047Y	enzyme activity	inhibitor	–	1 µM	inhibition	12%
Cc1ccc(NC(=O)c2ccnc(C(F)(F)F)c2)cc1-c1cc(OCCO)nc(N2CCOCC2)c1	PIK3CA H1047Y	binding	–	–	1 µM	remaining binding	74%
